# Screening data as filed in PubChem.
# Shown are actives, neighbours in structure and some others; about 2% of the full set was active somewhere.
# APJ ag: agonists of human apelin receptor APJ, primary screen, CHO-K1 cells, PathHunter beta-arrestin, luminescence. P35414. AID 2520, 2010. 330,000 compounds, 0.11% hits. 0% DMSO wells, 100% apelin. activation, % at 20 µM;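 active means activation more than six SD over the plate average, tested at 20 µM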
#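 system = engineered CHO-K1 APJ arrestin reporter cells | input = 1000 cells per well | timing = overnight seeding, 90 min compound at 25 °C, 1 h detection | measured by = enzyme-fragment complementation luminescence | read-out = beta-arrestin recruitment to APJ as agonist activity, luminescent signal | control set = negative DMSO alone, positive Apelin-13 at 10 nM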
# EBI2 antag: EBI2 receptor antagonists, beta-arrestin recruitment, primary screen, cell-based, luminescence, 7a,25-OHC stimulation, uHTS | G-protein coupled receptor 183 (Homo sapiens), P32249 | 7a,25-OHC stimulated | inhibition, % at 5 µM | 360,000 compounds, 0.81% hits; in the data active means inhibition above about 38%;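 further: enzyme fragment complementation signal reports receptor beta-arrestin coupling in cells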
# CXCR6 block: CXCR6 receptor inhibitors, primary screen, cell-based, beta-arrestin, luminescence, CHO-K1 PathHunter, 1536-well; C-X-C chemokine receptor type 6 (Homo sapiens), O00574; 360,000 compounds, 0.36% hits; inhibition, % at 20 µM; in the data active means inhibition above about 34%, passing the limit was not always enough;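 further: antagonist mode with CXCL16 agonist at 10 nM final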
# Target sequence (O00574 whole entry, looked up): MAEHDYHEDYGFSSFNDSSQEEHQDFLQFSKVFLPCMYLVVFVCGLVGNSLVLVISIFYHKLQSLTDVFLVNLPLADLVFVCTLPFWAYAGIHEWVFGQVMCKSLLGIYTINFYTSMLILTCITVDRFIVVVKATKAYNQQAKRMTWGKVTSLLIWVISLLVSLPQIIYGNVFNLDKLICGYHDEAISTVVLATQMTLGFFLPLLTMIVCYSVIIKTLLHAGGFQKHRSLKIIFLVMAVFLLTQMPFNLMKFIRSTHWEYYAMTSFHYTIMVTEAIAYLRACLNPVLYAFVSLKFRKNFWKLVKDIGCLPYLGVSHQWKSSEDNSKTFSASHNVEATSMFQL
# CCR6 antag: CCR6 receptor antagonists, primary screen, cell-based, CHO-K1, luminescence, beta-arrestin, uHTS. 340,000 compounds, 0.49% hits. AID 493098, 2011. C-C chemokine receptor type 6 (Homo sapiens), P51684. inhibition, % at 20 µM. CHO-K1 CCR6 PathHunter beta-arrestin, CCL20-stimulated;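 active means compounds whose inhibition of the agonist-driven luminescence signal at 20 µM reaches about 50%, limit read from the data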;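 further: cells stimulated with CCL20 at 14 nM final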
# GAA850 FXN act: FXN promoter activators, primary screen, cell-based, luciferase luminescence, HEK293 lucGAA850 | activation, % at 6 µM | 360,000 compounds, 0.56% hits | HEK293 lucGAA850 FXN promoter luciferase reporter, 24 h; percent of 10 µM SAHA response;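 active means activation above the average of all compounds screened plus 3 SD, cutoff fixed separately per campaign, cut at about 7.5% in these data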
# APJ antag: antagonists of human apelin receptor APJ, primary screen, CHO-K1 cells, beta-arrestin complementation, luminescence. 330,000 compounds, 0.32% hits. inhibition, % at 20 µM. P35414;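 active means inhibition above about 40% at 20 µM, limit read from the data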;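 further: cells challenged with 10 nM apelin-13 agonist together with compound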
# Hits are given with their value; – = inactive; · = no result given.
SMILES,APJ ag,EBI2 antag,CXCR6 block,CCR6 antag,GAA850 FXN act,APJ antag
O=C(CSc1ccccn1)Nc1nonc1[N+](=O)[O-],–,–,–,–,–,–
O=c1oc(-c2ccccc2F)nc2c1cnn2-c1ccccc1,–,–,–,51.9,–,–
CC(=O)Nc1ccc(CN(C)c2c(C)nc3ccc(C(=O)N4CCN(C(C)=O)CC4)cn23)cc1,·,–,–,·,–,·
CCc1cccc(C)c1NC(=O)COC(=O)CSCc1ccccc1,–,–,–,–,–,–
Cc1ccc(-c2oc3ccccc3c(=O)c2O)cc1,–,–,51.8,–,–,–
Cn1cc(CCC(=O)N2CCCC(N3CCN(c4ccccc4F)CC3)C2)cn1 (centres undefined),–,–,–,–,–,–
COC(=O)CNc1nc(Cl)nc(NC2CCCCC2)n1,–,–,–,–,–,–
CCOC(=O)SC1=N/C(=C\c2ccc(N(C)C)cc2)C(=O)S1,–,–,–,50.9,–,–
N#CC(C#N)=c1ccc2c(c1)NC1(CCCCC1)N=2,–,–,–,54.1,–,–
c1ccc(SC23CCCCN(CCC2)[C@]32CO2)cc1 (some centres undefined),·,–,–,·,·,·
CN1C(=O)C(N=Nc2ccc([N+](=O)[O-])cc2)SC1=S (centres undefined),·,–,45.4,86.3,–,·
O=C1N[C@H](Cc2ccccc2)COC(=O)[C@H](Cc2ccc(F)cc2)CC/C=C/C[C@H]1CC(=O)N(CCO)Cc1ccccc1,–,–,41,–,–,–
OC[C@@H]1CN(Cc2ccccc2)C[C@H](n2cnc3c(NC4CCCC4)ncnc32)O1,·,–,–,·,–,·
CS(=O)(=O)c1sc(C#N)c2c1C(=O)CC(c1ccccc1)C2 (centres undefined),–,65.7,90.7,92.2,–,84.5
CC(OC(=O)Cc1ccc(Cl)cc1)C(=O)NC1CCCCC1C (centres undefined),–,–,–,–,–,–
COC(=O)C1(Cc2cc(-c3ccc(Cl)cc3)no2)CCN(C(=O)OC(C)(C)C)CC1,–,–,–,–,–,–
Cc1noc(C)c1COc1ccccc1C(=O)NCc1ccco1,–,–,–,–,–,–
CN(C)S(=O)(=O)c1cccc(NC(=O)CSc2cccc3cccnc23)c1,–,–,51.1,71.1,–,–
CCOC(=O)COc1ccc2ccccc2c1/C=C/[N+](=O)[O-],·,–,–,75,–,·
Cc1nc(NC(=O)CSc2nnnn2Cc2ccccc2)sc1C,–,–,–,86,–,–
COc1ccc(C(=O)/C=C/c2cc(OC)c(O)c(OC)c2)c(F)c1,–,–,–,51.3,–,–
COc1cc(/C=C2\SC(=S)N(NC(=O)c3ccncc3)C2=O)ccc1O,–,–,–,53.1,–,–
Cc1[nH]n(C2=NCCS2)c(=O)c1N=Nc1cccc(C(F)(F)F)c1,–,–,53.2,58.1,–,–
COc1ccc(C(=O)NNC(=S)NC(=O)C(C)(C)C)cc1,–,–,–,62,–,–
CC(C)NC(=O)C1(C)CN(S(C)(=O)=O)CC(=O)N1Cc1ccco1 (centres undefined),·,–,·,·,·,·
SMILES,APJ ag,EBI2 antag,CXCR6 block,CCR6 antag,GAA850 FXN act,APJ antag
C/C(Cl)=C\Cn1c(O)c(N=NC(N)=S)c2cc(Br)ccc21,–,–,–,55.1,–,–
CN(C)c1ccc(/C=C(\C#N)C(=O)c2ccccc2)cc1,·,–,–,–,–,·
Cc1ccc2cccc(OC(=O)c3ccc4c(c3)OCCO4)c2n1,–,–,–,52.2,–,–
CCN1C/C(=C/c2ccc(OC)c(O)c2)C(=O)/C(=C/c2ccc(OC)c(O)c2)C1,–,–,–,–,–,–
COc1ccc(Nc2c([N+](=O)[O-])ccc3c2=NC2(CCCCC2)N=3)cc1,–,61.1,–,–,–,–
CCOC(=O)CSC1=NC(=O)/C(=C\c2ccc(OC(C)=O)cc2)S1,–,–,–,77.8,–,–
COc1ccc(NC(=O)Cc2ccccc2F)cn1,–,–,–,–,–,–
O=C(/C=C/c1cc(Br)ccc1O)c1ccco1,–,–,–,64.5,–,–
O=c1cnnc(N/N=C/c2c[nH]c3ccccc23)[nH]1,–,–,–,–,–,–
Cn1c(NCCN2CCCC2)nc2cc(-c3ccsc3)sc2c1=O,·,–,–,·,–,·
O=C1CCC(c2ccc3ccccc3c2)O1 (centres undefined),·,–,–,–,–,·
O=C1NC(=O)C2(C=C(c3ccccc3)C(O)(c3ccccc3)C2)N1 (centres undefined),·,–,–,–,–,·
COc1ccccc1/C=C/C(=O)/C=C/c1ccccc1O,·,43.9,–,–,–,·
C[N+](C)(CC#Cc1ccccc1)CC(=O)c1ccc(Cl)cc1,–,–,–,–,–,42.1
COc1ccc(/C=C/C(=O)OCC(=O)NC2CCCCCC2)cc1,·,–,–,·,–,·
CCn1cc(C=C2C(=O)c3ccccc3C2=O)c2ccccc21,·,–,–,50.9,–,·
Cc1csc(N/N=C/c2ccccn2)n1,–,–,–,60,–,–
CC(=O)[C@]1(O)Cc2c(O)c3c(c(O)c2[C@@H](O[C@H]2C[C@H](N)[C@H](O)[C@H](C)O2)C1)C(=O)c1ccccc1C3=O,–,·,·,81.2,·,–
CCN(CC)c1ccc(/C=C(\C#N)C(N)=S)cc1,–,–,–,51.7,–,–
COCCN1C[C@@H](CO)O[C@@H](n2cnc3c(N4CCN(CCO)CC4)ncnc32)C1,·,–,–,·,–,·
COc1cc(/C=C2/C(=O)NN(c3cccc(Cl)c3)C2=O)cc(OC)c1O,–,–,–,52,–,–
COc1cc(/C=N/NC(=O)c2cccc(NC(=O)c3ccccc3C)c2)ccc1O,–,–,–,–,–,–
